According to ChEMBL document CHEMBL1125228, “A 3-D model for 5-HT1A-receptor agonists based on stereoselective methyl-substituted and conformationally restricted analogues of 8-hydroxy-2-(dipropylamino)tetralin” (J Med Chem, 1991):
Several values for one entry are separate records, joined by “and”; a condition that tells them apart may be missing. Identical values can stand only once.

How the values were obtained:
[1] = target: T1, 5-hydroxytryptamine receptor 1A (Rattus norvegicus, UniProt P19327); assay: Binding affinity at 5-hydroxytryptamine 1A receptor by the displacement of [3H]8-OH-DPAT in rat brain.; format: tissue-based
T1 sequence (P19327 whole entry): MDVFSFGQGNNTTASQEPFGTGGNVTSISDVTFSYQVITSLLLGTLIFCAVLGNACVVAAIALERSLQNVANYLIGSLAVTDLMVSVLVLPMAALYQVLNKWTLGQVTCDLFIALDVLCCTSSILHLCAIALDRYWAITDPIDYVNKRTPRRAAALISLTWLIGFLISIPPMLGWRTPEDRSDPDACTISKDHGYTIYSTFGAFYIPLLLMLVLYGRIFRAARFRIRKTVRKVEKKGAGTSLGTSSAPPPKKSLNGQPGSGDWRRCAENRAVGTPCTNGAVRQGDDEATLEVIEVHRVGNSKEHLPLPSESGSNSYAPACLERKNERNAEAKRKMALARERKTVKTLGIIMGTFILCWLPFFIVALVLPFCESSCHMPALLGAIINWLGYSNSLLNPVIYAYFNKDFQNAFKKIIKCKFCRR
Summary of the method: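 Rat brain membranes washed in 50 mM Tris-HCl pH 7.4, with a 37 °C 10 min incubation to remove endogenous 5-HT, used at 10 mg wet tissue/mL. Incubated 15 min at 37 °C with 1 nM [3H]-8-OH-DPAT, 3 mM CaCl2 and pargyline. Filtered and counted; 10 µM 5-HT defined nonspecific binding. IC50 from four-parameter logistic fit, converted to Ki by Cheng-Prusoff; mean ± SEM of N experiments.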

[2] = target: Serotonin (5-HT) receptor (Rattus norvegicus) (UniProt P35563+P35365+P32305+P31388+Q9JJ16+P28564+P30994+Q62758+P08909+P14842+P30940+P35364+P19327+P28565); assay: Dose corresponding to half-maximal decrease of 5-HTP formation in the limbic and striatal parts of rat brain; format: functional, tissue-based
[3] = test system: Rattus norvegicus; assay: In vivo accumulation of DOPA in brain stem of rat brain at a dose of 53 umol/kg.; format: functional
Summary of the method: (§1)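 Hydrochlorides given sc in the neck (5 mL/kg) to rats, either untreated or reserpine-pretreated (5 mg/kg sc, 6 h before). Decarboxylase inhibitor NSD 1015 (100 mg/kg ip or 60 mg/kg sc) given 30 min later; rats decapitated after another 30 min. Striatum, limbic system, hemispheres and brain stem dissected on ice and homogenized in 0.1 M perchloric acid with α-methyl-DOPA internal standard. DOPA, DA, 5-HTP and 5-HT measured by ion-pair reversed-phase HPLC with electrochemical detection.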

[4] = test system: Rattus norvegicus; assay: In vivo accumulation of 5-HT in striatum of rat brain at a dose of 53 umol/kg.; format: functional; summary of the method: as §1
[5] = test system: Rattus norvegicus; assay: In vivo accumulation of 5-HTP in striatum of rat brain at a dose of 53 umol/kg.; format: functional; summary of the method: as §1
[6] = test system: Rattus norvegicus; assay: In vivo accumulation of 5-HTP in hemisphere of rat brain at a dose of 53 umol/kg.; format: functional; summary of the method: as §1
[7] = test system: Rattus norvegicus; assay: In vivo accumulation of 5-HTP in brain stem of rat brain at a dose of 53 umol/kg.; format: functional; summary of the method: as §1
[8] = test system: Rattus norvegicus; assay: In vivo accumulation of DA in striatum of rat brain at a dose of 53 umol/kg.; format: functional; summary of the method: as §1
[9] = test system: Rattus norvegicus; assay: In vivo accumulation of 5-HTP in limbic of rat brain at a dose of 53 umol/kg.; format: functional; summary of the method: as §1
[10] = test system: Rattus norvegicus; assay: In vivo accumulation of 5-HT in limbic of rat brain at a dose of 53 umol/kg.; format: functional; summary of the method: as §1
[11] = test system: Rattus norvegicus; assay: In vivo accumulation of DOPA in striatum of rat brain at a dose of 53 umol/kg.; format: functional
Summary of the method: (§2)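 Rats, reserpine-pretreated (5 mg/kg, i.e. 9 μmol/kg sc, 6 h before) or nonpretreated, given test hydrochloride sc in the neck (injection volume 5 mL/kg). Decarboxylase inhibitor NSD 1015 (100 mg/kg ip or 60 mg/kg sc) given 30 min later; decapitation after another 30 min. Brain dissected on ice into striatum, limbic system, hemispheres, brain stem. Homogenized in 0.1 M perchloric acid with α-methyl-DOPA internal standard; DOPA measured by ion-pair reversed-phase HPLC with electrochemical detection.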

[12] = target: T2, Dopamine receptor (Rattus norvegicus) (UniProt P25115+P19020+P30729+P18901+P61169); assay: In vivo accumulation of DOPA in hemisphere of rat brain at a dose of 53 umol/kg.; format: functional, organism-based; summary of the method: as §2
[13] = test system: Rattus norvegicus; assay: In vivo accumulation of 5-HT in striatum of rat brain at a dose of 63 umol/kg.; format: functional; summary of the method: as §1
[14] = test system: Rattus norvegicus; assay: In vivo accumulation of 5-HTP in brain stem of rat brain at a dose of 63 umol/kg.; format: functional; summary of the method: as §1
[15] = test system: Rattus norvegicus; assay: In vivo accumulation of DOPA in brain stem of rat brain at a dose of 63 umol/kg.; format: functional; summary of the method: as §1
[16] = target: T2, Dopamine receptor (Rattus norvegicus); assay: In vivo accumulation of DOPA in limbic of rat brain at a dose of 63 umol/kg.; format: functional, organism-based; summary of the method: as §2
[17] = test system: Rattus norvegicus; assay: In vivo accumulation of 5-HTP in hemisphere of rat brain at a dose of 63 umol/kg.; format: functional; summary of the method: as §1
[18] = test system: Rattus norvegicus; assay: In vivo accumulation of DOPA in hemisphere of rat brain at a dose of 63 umol/kg.; format: functional; summary of the method: as §2
[19] = test system: Rattus norvegicus; assay: In vivo accumulation of DA in striatum of rat brain at a dose of 63 umol/kg.; format: functional; summary of the method: as §1
[20] = test system: Rattus norvegicus; assay: In vivo accumulation of DOPA in striatum of rat brain at a dose of 63 umol/kg.; format: functional; summary of the method: as §2
[21] = test system: Rattus norvegicus; assay: In vivo accumulation of 5-HTP in limbic of rat brain at a dose of 63 umol/kg.; format: functional; summary of the method: as §1
[22] = test system: Rattus norvegicus; assay: In vivo accumulation of 5-HTP in striatum of rat brain at a dose of 63 umol/kg.; format: functional; summary of the method: as §1
[23] = test system: Rattus norvegicus; assay: In vivo accumulation of 5-HT in limbic of rat brain at a dose of 63 umol/kg.; format: functional; summary of the method: as §1

CCCN(CCC)C1(C)CCc2cccc(O)c2C1 (racemic)
Ki [1]: 1130 nM
ED50 [2]: > 0.05 mg/kg

CCCN(CCC)[C@H]1Cc2c(O)cccc2C[C@@H]1C
Ki [1]: 49.6 nM

CCCN(CCC)[C@@H]1CCc2cccc(O)c2[C@@H]1C
Ki [1]: 2.08 nM

CCCN(CCC)C1CCc2cccc(O)c2C1C (racemic)
Ki [1]: 2.84 nM

CCCN1CCC[C@@H]2Cc3cccc(O)c3C[C@H]21 [listing 1 of 2 here]
Control [3]: 125.1%
Control [4]: 132%
Control [5]: 85%
Control [6]: 92.2%
Control [7]: 91.9%
Control [8]: 114.5%
Control [9]: 88%
Control [10]: 114.3%
Control [11]: 66.1%

CCCN(CCC)[C@@H]1C[C@@H]1c1ccccc1O
ED50 [2]: 0.04 mg/kg

CCCN(CCC)C1Cc2c(O)cccc2CC1(C)C (racemic)
Ki [1]: > 10000 nM
ED50 [2]: > 0.05 mg/kg

CCCN(CCC)[C@H]1Cc2c(O)cccc2C[C@H]1C (racemic)
Ki [1]: 656 nM

CCCN1CCC[C@@H]2c3c(O)cccc3CC[C@H]21
ED50 [2]: 0.0005 mg/kg
Control [12]: 117%

CCCN(CCC)[C@H]1CCc2cccc(O)c2[C@H]1C
Ki [1]: 2920 nM
ED50 [2]: > 0.05 mg/kg

CCCN1CCC[C@@H]2Cc3cccc(O)c3C[C@H]21 [listing 2 of 2 here]
ED50 [2]: > 0.05 mg/kg
Control [12]: 97.5%

CCCN(CCC)[C@H]1Cc2c(O)cccc2C[C@@H]1C (racemic)
Ki [1]: 104 nM

CCCN(CCC)[C@@H]1C[C@@H]1c1cccc(O)c1
ED50 [2]: > 0.05 mg/kg

CCCN1CCC[C@H]2Cc3cccc(O)c3C[C@@H]21
Ki [1]: > 10000 nM

CCCN(CCC)[C@@H]1CCc2cccc(O)c2[C@H]1C (racemic)
Ki [1]: 1040 nM
ED50 [2]: > 0.05 mg/kg

Oc1cccc2c1C[C@H]1NCCC[C@@H]1C2
Control [13]: 100.5%
Control [14]: 101.7%
Control [15]: 91.4%
Control [16]: 84.4% and 89.8%
Control [17]: 81.9%
Control [18]: 79%
Control [19]: 92.4%
Control [20]: 84.2%
Control [21]: 82.3%
Control [22]: 96.5%
Control [23]: 89.4%

CCCN(CCC)[C@@H]1Cc2c(O)cccc2C[C@H]1C
Ki [1]: 1390 nM
ED50 [2]: > 0.043 mg/kg

CCCN(CCC)[C@H]1Cc2c(O)cccc2C[C@H]1C
Ki [1]: 2020 nM
